# Measured values published in ChEMBL document CHEMBL3227926, “2-Mercaptoacetamidines as gastric antisecretory agents” (J Med Chem, 1979).
# Experiments:
# Canis familiaris [1] = assay: Inhibition of histamine-induced gastric secretion in beagle dog assessed as total acid output at 32 mg/kg administered directly into stomach via gastric cannula measured after 2 hrs of stimulation; format: functional; details: Canis lupus familiaris
# Summary of the method: (§1)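 Fistulated conscious female beagles (5-9 kg) got the dose intragastrically via cannula in 50 mL 1% methylcellulose, with vehicle controls. Histamine 64 µg base/kg sc (diphosphate in saline) was given 1 h later. Output over 2 h was assessed as volume, titratable acid (titration to pH 7, 0.01 N NaOH) and total acid output (volume × concentration).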
# Canis familiaris [2] = assay: Toxicity in beagle dog assessed as tachycardia administered directly into stomach via gastric cannula; format: organism-based, Canis lupus familiaris; details: in vivo, other
# Canis familiaris [3] = assay: Inhibition of 2-deoxy-D-glucose-induced gastric secretion in beagle dog assessed as volume at 8 mg/kg administered directly into stomach via gastric cannula measured after 2 hrs of stimulation; format: functional; details: Canis lupus familiaris
# Summary of the method: (§2)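 Female beagles (5-9 kg), nonanesthetized, with chronic gastric fistula. Test agent was given in 50 mL 1% methylcellulose through the gastric cannula, with vehicle controls, 1 h before 2-deoxy-D-glucose 200 mg/kg sc in saline. The 2 h collection was measured for volume and for acid by titration to pH 7 with 0.01 N NaOH; total acid was calculated as volume × concentration.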
# Canis familiaris [4] = assay: Inhibition of 2-deoxy-D-glucose-induced gastric secretion in beagle dog assessed as volume at 16 mg/kg administered directly into stomach via gastric cannula measured after 2 hrs of stimulation; format: functional; details: Canis lupus familiaris; summary of the method: as §2
# Canis familiaris [5] = assay: Inhibition of histamine-induced gastric secretion in beagle dog assessed as volume at 32 mg/kg administered directly into stomach via gastric cannula measured after 2 hrs of stimulation; format: functional; details: Canis lupus familiaris; summary of the method: as §1
# Canis familiaris [6] = assay: Inhibition of 2-deoxy-D-glucose-induced gastric secretion in beagle dog assessed as total acid output at 16 mg/kg administered directly into stomach via gastric cannula measured after 2 hrs of stimulation; format: functional; details: Canis lupus familiaris; summary of the method: as §2
# Canis familiaris [7] = assay: Inhibition of histamine-induced gastric secretion in beagle dog assessed as titratable acid at 32 mg/kg administered directly into stomach via gastric cannula measured after 2 hrs of stimulation; format: functional; details: Canis lupus familiaris; summary of the method: as §1
# Canis familiaris [8] = assay: Toxicity in beagle dog assessed as gastric bleeding administered directly into stomach via gastric cannula; format: organism-based, Canis lupus familiaris; details: in vivo, other
# Canis familiaris [9] = assay: Inhibition of gastrin tetrapeptide-induced gastric secretion in beagle dog at 16 mg/kg administered directly into stomach via gastric cannula measured after 2 hrs of stimulation; format: functional; details: Canis lupus familiaris
# Summary of the method: (§3)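 Conscious female beagles (5-9 kg) with chronic gastric fistula. Dose in 50 mL 1% methylcellulose was put into the stomach via the cannula 1 h before gastrin tetrapeptide 64 µg/kg sc (from 640 µg/mL in 30% Me2SO); controls got vehicle. Juice was collected for 2 h. Volume was measured, titratable acid obtained by titration to pH 7 with 0.01 N NaOH, and total acid taken as volume × concentration.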
# Canis familiaris [10] = assay: Toxicity in beagle dog assessed as emesis administered directly into stomach via gastric cannula; format: organism-based, Canis lupus familiaris; details: in vivo, other
# Canis familiaris [11] = assay: Inhibition of 2-deoxy-D-glucose-induced gastric secretion in beagle dog assessed as total acid output at 8 mg/kg administered directly into stomach via gastric cannula measured after 2 hrs of stimulation; format: functional; details: Canis lupus familiaris; summary of the method: as §2
# Canis familiaris [12] = assay: Inhibition of gastrin tetrapeptide-induced gastric secretion in beagle dog at 8 mg/kg administered directly into stomach via gastric cannula measured after 2 hrs of stimulation; format: functional; details: Canis lupus familiaris; summary of the method: as §3
# Canis familiaris [13] = assay: Inhibition of gastrin tetrapeptide-induced gastric secretion in beagle dog assessed as titratable acid at 16 mg/kg administered directly into stomach via gastric cannula measured after 2 hrs of stimulation; format: functional; details: Canis lupus familiaris; summary of the method: as §3
# Canis familiaris [14] = assay: Inhibition of gastrin tetrapeptide-induced gastric secretion in beagle dog assessed as volume at 8 mg/kg administered directly into stomach via gastric cannula measured after 2 hrs of stimulation; format: functional; details: Canis lupus familiaris; summary of the method: as §3
# Canis familiaris [15] = assay: Inhibition of gastrin tetrapeptide-induced gastric secretion in beagle dog assessed as titratable acid at 8 mg/kg administered directly into stomach via gastric cannula measured after 2 hrs of stimulation; format: functional; details: Canis lupus familiaris; summary of the method: as §3
# Canis familiaris [16] = assay: Inhibition of gastrin tetrapeptide-induced gastric secretion in beagle dog assessed as total acid output at 8 mg/kg administered directly into stomach via gastric cannula measured after 2 hrs of stimulation; format: functional; details: Canis lupus familiaris; summary of the method: as §3
# Canis familiaris [17] = assay: Inhibition of gastrin tetrapeptide-induced gastric secretion in beagle dog assessed as volume at 16 mg/kg administered directly into stomach via gastric cannula measured after 2 hrs of stimulation; format: functional; details: Canis lupus familiaris; summary of the method: as §3
# Canis familiaris [18] = assay: Inhibition of 2-deoxy-D-glucose-induced gastric secretion in beagle dog assessed as titratable acid at 8 mg/kg administered directly into stomach via gastric cannula measured after 2 hrs of stimulation; format: functional; details: Canis lupus familiaris; summary of the method: as §2
# Canis familiaris [19] = assay: Inhibition of 2-deoxy-D-glucose-induced gastric secretion in beagle dog assessed as titratable acid at 16 mg/kg administered directly into stomach via gastric cannula measured after 2 hrs of stimulation; format: functional; details: Canis lupus familiaris; summary of the method: as §2
# Canis familiaris [20] = assay: Inhibition of gastrin tetrapeptide-induced gastric secretion in beagle dog assessed as total acid output at 16 mg/kg administered directly into stomach via gastric cannula measured after 2 hrs of stimulation; format: functional; details: Canis lupus familiaris; summary of the method: as §3
# Canis familiaris [21] = assay: Inhibition of gastrin tetrapeptide-induced gastric secretion in beagle dog at 4 mg/kg administered directly into stomach via gastric cannula measured after 2 hrs of stimulation; format: functional; details: Canis lupus familiaris; summary of the method: as §3
# Canis familiaris [22] = assay: Inhibition of gastrin tetrapeptide-induced gastric secretion in beagle dog at 2 mg/kg administered directly into stomach via gastric cannula measured after 2 hrs of stimulation; format: functional; details: Canis lupus familiaris; summary of the method: as §3
# Canis familiaris [23] = assay: Inhibition of gastrin tetrapeptide-induced gastric secretion in beagle dog at 32 mg/kg administered directly into stomach via gastric cannula measured after 2 hrs of stimulation; format: functional; details: Canis lupus familiaris; summary of the method: as §3
# [24] = Dissociation constant, apparent pKa of the compound in 20% EtOH/H2O; format: physicochemical; details: read-out: Apparent_pKa
# Summary of the method: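 Potentiometric titration in 20% EtOH–H2O with a glass-calomel electrode. Sample was titrated directly with 0.5 N NaOH, or dissolved with excess NaOH and back-titrated with 0.5 N HCl. pKa was read as the pH at the half-neutralization point of the curve.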
# Canis familiaris [25] = assay: Inhibition of gastrin tetrapeptide-induced gastric secretion in beagle dog assessed as volume at 32 mg/kg administered directly into stomach via gastric cannula measured after 2 hrs of stimulation; format: functional; details: Canis lupus familiaris; summary of the method: as §3
# Canis familiaris [26] = assay: Inhibition of gastrin tetrapeptide-induced gastric secretion in beagle dog assessed as titratable acid at 32 mg/kg administered directly into stomach via gastric cannula measured after 2 hrs of stimulation; format: functional; details: Canis lupus familiaris; summary of the method: as §3
# Canis familiaris [27] = assay: Inhibition of gastrin tetrapeptide-induced gastric secretion in beagle dog assessed as total acid output at 32 mg/kg administered directly into stomach via gastric cannula measured after 2 hrs of stimulation; format: functional; details: Canis lupus familiaris; summary of the method: as §3
structure (smiles),measurement,setting,value
Cl.N=C(CS)NCC12CC3CC(CC(C3)C1)C2,inhibition in vivo at 32 mg/kg,Canis familiaris [1],55%
same,Activity,Canis familiaris [2],Toxic
same,inhibition in vivo at 8 mg/kg,Canis familiaris [3],31%
same,inhibition in vivo at 16 mg/kg,Canis familiaris [4],79%
same,inhibition in vivo at 32 mg/kg,Canis familiaris [5],36%
same,inhibition in vivo at 16 mg/kg,Canis familiaris [6],97%
same,inhibition in vivo at 32 mg/kg,Canis familiaris [7],40%
same,Activity,Canis familiaris [8],Toxic
same,inhibition in vivo at 16 mg/kg,Canis familiaris [9],74%
same,Activity,Canis familiaris [10],Toxic
same,inhibition in vivo at 8 mg/kg,Canis familiaris [11],42%
same,inhibition in vivo at 8 mg/kg,Canis familiaris [12],47%
same,inhibition in vivo at 16 mg/kg,Canis familiaris [13],91%
same,inhibition in vivo at 8 mg/kg,Canis familiaris [14],7%
same,inhibition in vivo at 8 mg/kg,Canis familiaris [15],0%
same,inhibition in vivo at 8 mg/kg,Canis familiaris [16],8%
same,inhibition in vivo at 16 mg/kg,Canis familiaris [17],74%
same,inhibition in vivo at 8 mg/kg,Canis familiaris [18],18%
same,inhibition in vivo at 16 mg/kg,Canis familiaris [19],85%
same,inhibition in vivo at 16 mg/kg,Canis familiaris [20],83%
CCNC(=N)CS.Cl,Activity,Canis familiaris [2],Toxic
same,Activity,Canis familiaris [8],Toxic
same,inhibition in vivo at 4 mg/kg,Canis familiaris [21],90%
same,Activity,Canis familiaris [10],Toxic
same,inhibition in vivo at 2 mg/kg,Canis familiaris [22],27%
Cl.N=C(CS)Nc1cccc(Cl)c1,inhibition in vivo at 32 mg/kg,Canis familiaris [23],61%
same,Activity,Canis familiaris [2],Toxic
same,Activity,Canis familiaris [8],Toxic
same,inhibition in vivo at 16 mg/kg,Canis familiaris [9],16%
same,Activity,Canis familiaris [10],Toxic
Cl.SCC1=NCCN1,Activity,Canis familiaris [2],Toxic
same,Activity,Canis familiaris [8],Toxic
same,Activity,Canis familiaris [10],Toxic
same,inhibition in vivo at 2 mg/kg,Canis familiaris [22],100%
Cl.N=C(CCS)NCc1ccccc1,inhibition in vivo at 32 mg/kg,Canis familiaris [23],42%
same,Activity,Canis familiaris [2],Toxic
same,Activity,Canis familiaris [8],Toxic
same,inhibition in vivo at 16 mg/kg,Canis familiaris [9],18%
same,Activity,Canis familiaris [10],Toxic
N=C(CSCc1ccccc1)NC[C@@H]1C[C@H]2CC[C@H]1C2 (relative stereo; 51),Activity,Canis familiaris [2],Toxic
same,Activity,Canis familiaris [8],Toxic
same,inhibition in vivo at 16 mg/kg,Canis familiaris [9],19%
same,Activity,Canis familiaris [10],Toxic
same,pKa,[24],11
CNC(=S)NCCSCc1[nH]cnc1C [METIAMIDE],inhibition in vivo at 32 mg/kg,Canis familiaris [25],83%
same,inhibition in vivo at 16 mg/kg,Canis familiaris [13],91%
same,inhibition in vivo at 32 mg/kg,Canis familiaris [26],70%
same,inhibition in vivo at 16 mg/kg,Canis familiaris [17],65%
same,inhibition in vivo at 32 mg/kg,Canis familiaris [27],90%
same,inhibition in vivo at 16 mg/kg,Canis familiaris [20],64%
